From ChEMBL document CHEMBL1122479, “Nucleic acid related compounds. 40. Synthesis and biological activities of 5-alkynyluracil nucleosides” (1983)
Values after ≈ are worked out from the molar mass of the structure shown.

Assays:
Assay type in all cases: functional
[1] = tested on: PRK; experiment: Concentration required to reduce Herpes simplex virus type 1 induced cytopathogenicity in primary rabbit kidney (PRK) cell cultures; details: Human alphaherpesvirus 1, PRK; read-out: ID50 (the source's name)
[2] = tested on: L1210; experiment: Concentration required to reduce leukemia L1210 cell growth […]; details: Mus musculus, read-out: ID50 (the source's name)
[3] = tested on: PRK; experiment: Concentration required to reduce Vaccinia virus induced cytopathogenicity in primary rabbit kidney (PRK) cell cultures; details: Orthopoxvirus vaccinia, read-out: ID50 (the source's name)
[4] = tested on: PRK; experiment: Inhibitory activity against incorporation of deoxy-[1',2'-3H]uridine (dUrd) into the DNA of uninfected primary rabbit kidney (PRK) cell cultures; details: Oryctolagus cuniculus, read-out: ID50 (the source's name)
Procedure, shortened: (§1)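 Uninfected primary rabbit kidney cells were used as a cytotoxicity measure. Incorporation of [methyl-3H]dThd or [1',2'-3H]dUrd into cellular DNA was followed with compound present.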

[5] = tested on: PRK; experiment: Concentration required to reduce Herpes simplex virus type 2 induced cytopathogenicity in primary rabbit kidney (PRK) cell cultures; details: Human alphaherpesvirus 2, PRK; read-out: ID50 (the source's name)
[6] = tested on: PRK; experiment: Inhibitory activity against incorporation of deoxy-[methyl.3H-]-thymidine (dThd) into the DNA of uninfected primary rabbit kidney (PRK) cell cultures; details: Oryctolagus cuniculus, read-out: ID50 (the source's name); procedure, shortened: as §1
[7] = tested on: L1210; experiment: Inhibitory activity against incorporation of deoxy-[methyl.3H-]-thymidine (dThd) into the DNA of murine leukemia L1210 cell cultures; details: Mus musculus, read-out: ID50 (the source's name)

| SMILES | IC50 [1] [mg/L] | IC50 [2] [mg/L] | IC50 [3] [mg/L] | IC50 [4] [mg/L] | IC50 [5] [mg/L] | IC50 [6] [mg/L] | IC50 [7] [mg/L] |
| --- | --- | --- | --- | --- | --- | --- | --- |
| CCC#Cc1cn([C@H]2C[C@H](O)[C@@H](CO)O2)c(=O)[nH]c1=O | 4 (≈ 14.3 µM) | > 1000 | 7 (≈ 25 µM) | 2 (≈ 7.14 µM) | 32 (≈ 114 µM) | 13 (≈ 46.4 µM) |  |
| Cc1ccc(S(=O)(=O)OCCC#Cc2cn([C@H]3C[C@H](O)[C@@H](CO)O3)c(=O)[nH]c2=O)cc1 | 33 (≈ 73.3 µM) | > 200 | 10 (≈ 22.2 µM) | 44 (≈ 97.7 µM) | 63 (≈ 140 µM) | 13 (≈ 28.9 µM) | 112 (≈ 249 µM) |
| COCC#Cc1cn([C@H]2C[C@H](O)[C@@H](CO)O2)c(=O)[nH]c1=O | 1 (≈ 3.38 µM) | 254 (≈ 857 µM) | 2 (≈ 6.75 µM) | 2 (≈ 6.75 µM) | 2 (≈ 6.75 µM) | 16 (≈ 54 µM) |  |
| CCCC/C=C\c1cn([C@H]2C[C@H](O)[C@@H](CO)O2)c(=O)[nH]c1=O | > 400 | 361 (≈ 1160 µM) | > 400 | 34 (≈ 110 µM) | > 200 | 5 (≈ 16.1 µM) | 39 (≈ 126 µM) |
| C#Cc1cn([C@H]2C[C@H](O)[C@@H](CO)O2)c(=O)[nH]c1=O | 0.5 (≈ 1.98 µM) | 0.09 (≈ 0.357 µM) | 0.1 (≈ 0.396 µM) | 0.05 (≈ 0.198 µM) | 1 (≈ 3.96 µM) | 3 (≈ 11.9 µM) |  |
| CC#Cc1cn([C@H]2C[C@H](O)[C@@H](CO)O2)c(=O)[nH]c1=O | 0.3 (≈ 1.13 µM) | 164 (≈ 616 µM) | 0.4 (≈ 1.5 µM) | 0.7 (≈ 2.63 µM) | 0.7 (≈ 2.63 µM) | 3 (≈ 11.3 µM) |  |
| O=c1[nH]c(=O)n([C@H]2C[C@H](O)[C@@H](CO)O2)cc1C#Cc1ccccc1 | > 400 | 494 (≈ 1500 µM) | > 400 | 77 (≈ 235 µM) | > 400 | 23 (≈ 70.1 µM) | 120 (≈ 365 µM) |
| CC(C)(C)C#Cc1cn([C@H]2C[C@H](O)[C@@H](CO)O2)c(=O)[nH]c1=O | 4 (≈ 13 µM) | 287 (≈ 931 µM) | 7 (≈ 22.7 µM) | 2 (≈ 6.49 µM) | 19 (≈ 61.6 µM) | 6 (≈ 19.5 µM) |  |
| CCCCC#Cc1cn([C@H]2C[C@H](O)[C@@H](CO)O2)c(=O)[nH]c1=O | 108 (≈ 350 µM) | 1000 (≈ 3240 µM) | 45 (≈ 146 µM) | 59 (≈ 191 µM) | 350 (≈ 1140 µM) | 45 (≈ 146 µM) | 47 (≈ 152 µM) |
| O=c1[nH]c(=O)n([C@H]2C[C@H](O)[C@@H](CO)O2)cc1C#CCCCO | > 400 | 280 (≈ 902 µM) | 125 (≈ 403 µM) | > 156 | > 400 | > 200 |  |
| CCCCCCc1cn([C@H]2C[C@H](O)[C@@H](CO)O2)c(=O)[nH]c1=O | 400 (≈ 1280 µM) | 301 (≈ 964 µM) | 300 (≈ 960 µM) | 52 (≈ 166 µM) | 350 (≈ 1120 µM) | 7 (≈ 22.4 µM) |  |
| CCCCCC#Cc1cn([C@H]2C[C@H](O)[C@@H](CO)O2)c(=O)[nH]c1=O | > 400 | 219 (≈ 679 µM) | 70 (≈ 217 µM) | 33 (≈ 102 µM) | > 400 | 9 (≈ 27.9 µM) | 45 (≈ 140 µM) |
| O=c1[nH]c(=O)n([C@H]2C[C@H](O)[C@@H](CO)O2)cc1C#CCO | 36 (≈ 128 µM) | > 1000 | 10 (≈ 35.4 µM) | 8 (≈ 28.3 µM) | 37 (≈ 131 µM) | 68 (≈ 241 µM) |  |
| O=c1[nH]c(=O)n([C@H]2C[C@H](O)[C@@H](CO)O2)cc1C#CCCO | 18 (≈ 60.8 µM) | > 1000 | 10 (≈ 33.8 µM) | 13 (≈ 43.9 µM) | 47 (≈ 159 µM) | 73 (≈ 246 µM) |  |
| CCCC#Cc1cn([C@H]2C[C@H](O)[C@@H](CO)O2)c(=O)[nH]c1=O | 4 (≈ 13.6 µM) | > 1000 | 7 (≈ 23.8 µM) | 3 (≈ 10.2 µM) | 90 (≈ 306 µM) | 9 (≈ 30.6 µM) |  |
| CC(C)(C)C#Cc1cn(C2O[C@H](CO)[C@@H](O)[C@H]2O)c(=O)[nH]c1=O (some centres not stated) | > 400 |  | > 400 | > 400 | > 400 | > 400 | > 1000 |
| CCC#Cc1cn(C2O[C@H](CO)[C@@H](O)[C@@H]2O)c(=O)[nH]c1=O (some centres not stated) | 200 (≈ 675 µM) | > 1000 | > 400 | 215 (≈ 726 µM) | > 400 | 120 (≈ 405 µM) | > 1000 |
| CC#Cc1cn(C2O[C@H](CO)[C@@H](O)[C@@H]2O)c(=O)[nH]c1=O (some centres not stated) | 20 (≈ 70.9 µM) | 36 (≈ 128 µM) | 200 (≈ 709 µM) | > 100 | 50 (≈ 177 µM) | 92 (≈ 326 µM) | > 1000 |
| O=c1[nH]c(=O)n([C@H]2C[C@H](O)[C@@H](CO)O2)cc1/C=C/Br [BRIVUDINE] | 0.007 (≈ 0.021 µM) | 0.001 (≈ 0.003 µM) | 5 (≈ 15 µM) | 25 (≈ 75 µM) | 2.5 (≈ 7.5 µM) | 90 (≈ 270 µM) |  |
| O=c1[nH]c(=O)n([C@H]2C[C@H](O)[C@@H](CO)O2)cc1I [IDOXURIDINE] | 0.15 (≈ 0.424 µM) | 61 (≈ 172 µM) | 0.2 (≈ 0.565 µM) | 0.12 (≈ 0.339 µM) | 0.3 (≈ 0.847 µM) | 1.5 (≈ 4.24 µM) |  |
